Bioassay records (PubChem BioAssay)
FGF22 binding: FGF22 (human) thermal shift binding; Q9HCT0; recombinant FGF22 thermal shift, SYPRO orange fluorescence; percent of sucrose octasulfate shift, DMSO zero; activity (Tm shift, normalised), % at 9.99 µM; 1.5% of 340,000 active; AID 651658;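 active means mean Tm shift, scaled 0 neutral to 100 positive control, at about 1.3% or above, every replicate too, limit read from the data; inconclusive means no clear call, values can overlap the other calls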
Target sequence (Q9HCT0 whole entry, looked up): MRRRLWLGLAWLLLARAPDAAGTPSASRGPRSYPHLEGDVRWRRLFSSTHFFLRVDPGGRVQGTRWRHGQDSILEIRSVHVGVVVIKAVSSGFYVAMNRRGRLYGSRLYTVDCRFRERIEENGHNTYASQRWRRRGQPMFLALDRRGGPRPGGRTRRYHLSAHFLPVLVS
PGC1a acetyl inh: PGC1a acetylation modulation, inhibitor mode; U2OS PGC1a acetylation, AlphaScreen anti-acetyl-lysine; with virally co-expressed GCN5 acetyltransferase; inhibition, % at 15.6 µM; 0.17% of 350,000 active; AID 651687;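 active means every replicate shows inhibition of at least 40%; inconclusive means mean inhibition at least 40% but some replicate below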
PAX8 inh HTS: PAX8 transcriptional activity inhibition | 1.2% of 360,000 active | RMG-I TPO-luciferase reporter, SteadyGlo, 24 h | inhibition, % at 12.6 µM;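 active means mean replicate inhibition at least 60% with every replicate also reaching 60%; inconclusive means only one of the two criteria is met; inactive means mean below 60% and not all replicates reaching 60%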;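 further: luciferase light reporting Pax8 driven TPO promoter activity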
FN deposition inh: fibronectin deposition inhibition | AH1F fibroblasts, Alexa488-fibronectin deposition fluorescence, overnight | inhibition, % at 12.6 µM | 0.086% of 350,000 active;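 active means mean inhibition across replicates of 30% or more, regardless of how many single replicates reach that level; inconclusive means mean under 30% yet at least half of replicates reach 30%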
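Assay system: AH1F fibroblast monolayer, labelled fibronectin deposition. Amount: 10000 cells per well. Also added: labelled fibronectin 24 nM. Compound: single-point pinned compound. Incubation: cell attachment 1 h, compound and FN exposure overnight. Detection: fluorescence after three HBSS washes, excitation 485 nm, emission 525 nm. Read-out: inhibition of fibronectin deposition signal.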
EWS-Fli inh: EWS/Fli transcriptional activity inhibition; A673 NR0B1-luciferase reporter, viability-normalised; inhibition, % at 12.6 µM; 0.67% of 350,000 active;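 active means mean inhibition of at least 50% after viability correction, with every replicate also passing that limit; inconclusive means mean reaches 50% but only one of two replicates passes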;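 further: firefly luciferase signal divided by Alamar Blue viability fluorescence both relative to DMSO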
HIV Env fusion: HIV envelope-mediated fusion inhibition | 1.1% of 360,000 active | inhibition, % at 12.3 µM | HeLa-JRFL Env/CEM21 cell fusion, luciferase | AID 651610;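 active means mean replicate inhibition score of at least 50 and every replicate individually at or above 50; inconclusive means only one of the two criteria met; inactive means mean below 50 and not all replicates reaching 50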
Of the large screens only hits and unclear results are named; the others gave an inactive call; [ ] = dose if it differs, or a comment. An excerpt weighted towards active compounds, which were near 3.1% of everything screened.

O=C1NC(Cc2ccc(O)cc2)c2nc3ccc(F)cc3c(=O)n2-c2cc3ccccc3cc21 (stereo unspecified)	EWS-Fli inh 64.4 (no result: PGC1a acetyl inh, HIV Env fusion)
O=C(Nc1ccc(Cl)cc1)Nc1cc([N+](=O)[O-])ccc1F	none (no result: FGF22 binding, PGC1a acetyl inh, EWS-Fli inh)
C[C@@H]1CN([C@H](C)CO)C(=O)c2cc(-c3ccccc3F)cnc2O[C@@H]1CN(C)Cc1ccccc1F	none
CC(C)NC(=S)N/N=C/c1ccc2c(c1)OCCO2	EWS-Fli inh 83 (no result: PGC1a acetyl inh, FN deposition inh)
C[C@@H]1CN([C@@H](C)CO)C(=O)c2cc(NS(=O)(=O)c3ccc(F)cc3)ccc2O[C@@H]1CN(C)C(=O)Nc1ccc(C(F)(F)F)cc1	PAX8 inh HTS 70.7 (no result: FN deposition inh)
C[C@H](NC(=O)[C@H]1[C@H](CO)[C@H]2Cn3c(ccc(-c4ccccc4F)c3=O)[C@@H]1N2C)c1ccccc1	none (no result: PGC1a acetyl inh, PAX8 inh HTS, FN deposition inh)
S=c1[nH]nc(C2CCCCC2)n1/N=C/c1ccncc1	HIV Env fusion 55.7 (no result: PGC1a acetyl inh)
CCCn1c(C2CCCN2c2nc(C)cs2)nc2cc(Cl)c(Cl)cc21 (stereo unspecified)	HIV Env fusion 69.7 (no result: PGC1a acetyl inh)
COc1cccc(NC(=O)c2ccccc2-c2ccccc2C(=O)O)c1	PGC1a acetyl inh 81
Cn1cccc1Cc1nnc(SCC(=O)N2CCCC2)n1CCc1ccccc1	FGF22 binding 43 (no result: PGC1a acetyl inh)
CO[C@H]1CN(C)C(=O)c2cc(NS(C)(=O)=O)ccc2OC[C@H](C)N(Cc2cccnc2)C[C@H]1C	none (no result: FGF22 binding, PAX8 inh HTS, HIV Env fusion)
COc1ccc(-n2cc(-c3ccc(C)cc3)[n+]3c2SCC3)cc1	PAX8 inh HTS 79, HIV Env fusion 118 (no result: FGF22 binding, PGC1a acetyl inh, FN deposition inh, EWS-Fli inh)
c1ccc(COc2ccc(OCCN3CCCCC3)cc2)cc1	PAX8 inh HTS 99 (no result: PGC1a acetyl inh, HIV Env fusion)
CCn1c(SCC(=O)N2CCCC2)nc2ccccc21	FGF22 binding 43.8 (no result: PGC1a acetyl inh)
COc1ccc2c3c([nH]c2c1)[C@H](CO)N(C(C)=O)CC31CCN(Cc2cc(-c3ccccc3)on2)CC1	none (no result: FGF22 binding, HIV Env fusion)
C[C@@H]1CCCCO[C@@H](CN(C)C(=O)Nc2ccc(C(F)(F)F)cc2)[C@@H](C)CN([C@H](C)CO)C(=O)c2cc(NS(=O)(=O)c3ccc(F)cc3)ccc2O1	PAX8 inh HTS 66.3 (no result: EWS-Fli inh, HIV Env fusion)
O=C(N[C@@H]1CC[C@@H](CC(=O)N2CCN(c3ccccc3)CC2)O[C@H]1CO)c1ccncc1	none
CC(C)CC#Cc1ccc([C@H]2[C@H]3CN(C(=O)NC4CCCC4)CCCCN3[C@H]2CO)cc1	none (no result: FN deposition inh, HIV Env fusion)
Cc1ccccc1-c1cnc2c(c1)C(=O)N([C@@H](C)CO)C[C@H](C)[C@H](CN(C)C(=O)c1ccc(F)cc1)O2	none (no result: PAX8 inh HTS)
CC[C@@]12C(=O)N(c3cccc(Br)c3)C(=O)N1[C@H](c1ccc(F)cc1)[C@@H]1C(=O)N(C3CCCCC3)C(=O)[C@@H]12	HIV Env fusion 93
N#CCC(=O)N/N=C\c1ccc(OC/C=C/c2ccccc2)cc1	none (no result: PGC1a acetyl inh)
CC(C)Cc1cc(C(=O)O)c2ccccc2n1	none (no result: FGF22 binding, PAX8 inh HTS, FN deposition inh, EWS-Fli inh, HIV Env fusion)
COc1ccc(C2SCC(=O)N2CCc2ccc(OC)c(OC)c2)cc1 (stereo unspecified)	EWS-Fli inh 54 (no result: PGC1a acetyl inh)
CN(C)C(=O)OCc1c(-c2ccccc2)ncc2ccccc12	none (no result: PGC1a acetyl inh)
COc1ccc(-c2cc(=O)oc3c(C)c(O)c(CN(C)C)cc23)cc1	HIV Env fusion 73 (no result: FGF22 binding, EWS-Fli inh)
COc1ccccc1C(=O)NC(=O)CSc1cccc[n+]1[O-]	FGF22 binding 43.6 (no result: FN deposition inh)
O=C(OCC(=O)N1CCN(c2ccccc2)CC1)c1cccc(Cl)c1	none (no result: FGF22 binding, EWS-Fli inh)
CC(=O)Nc1ccc(NC(=O)CSc2nnc(NC(=O)c3ccccc3F)s2)cc1	FGF22 binding 1.9
C[C@H]1CN([C@@H](C)CO)C(=O)c2ccccc2-c2ccccc2CO[C@H]1CN(C)Cc1ccc2c(c1)OCO2	none
NC(=O)c1[nH]cnc1N=NN(CCO)Cc1ccccc1	PAX8 inh HTS 74
CO[C@@H]1CN(C)C(=O)c2cc(NC(=O)C3CC3)ccc2OC[C@H](C)N(CC2CCOCC2)C[C@@H]1C	none (no result: HIV Env fusion)
CO[C@@H]1CC[C@@H]2CCN(C)C(=O)C[C@H](c3ccccc3)CN(C)C(=O)c3cccc(C#N)c3OC[C@@H]1O2	none (no result: PGC1a acetyl inh)
CCCNC(=O)OCc1cccnc1Sc1ccc(C)cc1	FGF22 binding 43
COCc1cc(C)nc(OCC(=O)N/N=C/c2ccccc2O)c1C#N	FGF22 binding 44 (no result: PGC1a acetyl inh)
CCOC(=O)/C(C)=N/NC(=O)c1ccc([N+](=O)[O-])cc1	FGF22 binding 44.0
Cc1ccc2nc(SCC(=O)Nc3ccc(C(N)=O)cc3)[nH]c2c1	FGF22 binding 43
Cc1ccc2nc(NNC(=O)c3ccc4c(c3)OCCO4)sc2c1	none
COc1ccc(Nc2nc(-c3ccccc3)nc3ccccc23)cc1S(=O)(=O)N1CCOCC1	PAX8 inh HTS 65
C[C@@H]1CN([C@H](C)CO)C(=O)c2cccc(NC(=O)c3cnccn3)c2O[C@H]1CN(C)Cc1ccc2c(c1)OCO2	none (no result: FN deposition inh)
O=C(C[C@H]1CC[C@@H]2[C@H](COC[C@H](O)CN2C(=O)c2ccc(F)cc2)O1)N1CCOCC1	none (no result: HIV Env fusion)
COc1cccc(/C=N/NC(=S)Nc2cccc(C(=O)O)c2)c1O	EWS-Fli inh 61 (no result: FGF22 binding, PGC1a acetyl inh)
Cc1cc(N)n(-c2ccc(C(=O)O)cc2)n1	FGF22 binding 42.9
COc1cccc(S(=O)(=O)N(C)C[C@H]2Oc3cc(C4=CCCCC4)ccc3S(=O)(=O)N([C@H](C)CO)C[C@H]2C)c1	HIV Env fusion 69.5[16.7 µM] (no result: FGF22 binding, FN deposition inh)
Cc1noc(C)c1S(=O)(=O)N(C)C[C@@H]1OCCCC[C@@H](C)Oc2ccc(NC(=O)Nc3ccccc3)cc2C(=O)N([C@H](C)CO)C[C@H]1C	none
Cc1noc(C)c1S(=O)(=O)N(C)C[C@H]1OCCCC[C@H](C)Oc2ccc(NC(=O)Nc3ccccc3)cc2C(=O)N([C@@H](C)CO)C[C@@H]1C	HIV Env fusion 65[16.7 µM]
CC(C)NC(=O)N1CCCCN2[C@@H](CO)[C@H](c3ccc(C#CC4CC4)cc3)[C@@H]2C1	none (no result: FN deposition inh, HIV Env fusion)
COc1ccc(-c2cc(=O)oc3c(C)c(OCC(=O)N(C)C)ccc23)cc1	none
Cc1c(Cl)c([N+](=O)[O-])nn1Cc1ccc(C(=O)Nc2ccc(Cl)cn2)o1	none (no result: FGF22 binding, PAX8 inh HTS, FN deposition inh, EWS-Fli inh, HIV Env fusion)
Cc1ccccc1NC(=O)COC(=O)CCc1c[nH]c2ccccc12	none
O=C(NC1=NCCS1)c1ccc(Cl)c(S(=O)(=O)N2CCCC2)c1	FGF22 binding 43
O=C(C1CCCC1)N1C[C@@H]2[C@H](c3ccccc31)[C@@H](CO)N2C(=O)c1cccnc1	none (no result: FN deposition inh, HIV Env fusion)
COc1ccc(C[C@@H]2CCn3nncc3COC[C@@H](c3ccccc3)NC2=O)cc1	none (no result: FGF22 binding, PGC1a acetyl inh, PAX8 inh HTS, EWS-Fli inh, HIV Env fusion)
O=C(C1CCC1)N1C[C@@H]2N[C@H](C1)C2c1ccc(/C=C/c2ccccc2)cc1 (stereo partly specified)	none (no result: FGF22 binding, PAX8 inh HTS, HIV Env fusion)
O=C(C[C@H]1CC[C@H](NC(=O)NC2CCCCC2)[C@H](CO)O1)NCc1ccc(Cl)cc1	PGC1a acetyl inh 54
